Values after ≈ are worked out from the molar mass of the structure shown.
Experiments:
Format in all cases: functional
Trichophyton benhamiae = assay: In vitro antifungal activity against Trichophyton asteroides
In short: (§1)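 Broth microdilution MIC in Sabouraud's glucose broth; final inocula 1 × 10^5 cells/mL (yeast) or 1 × 10^5 conidia/mL (mold and dermatophyte).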

Candida albicans [1] = assay: Minimum effective concentration for inhibition of pseudomycelium formation in Candida albicans; conditions: for minimal effective concentration: Candida albicans, read-out: MEC
In short: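 C. albicans KE-2 (clinical isolate) at a final 1 × 10^6 yeast cells/mL in EMEM with 20% calf serum; compounds diluted by the same microtiter system as for MICs. After incubation, wells were Giemsa-stained (5% in phosphate buffer) and read by microscope. MEC is the lowest concentration preventing typical pseudomycelium formation.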

Candida albicans [2] = assay: In vitro antifungal activity against Candida albicans; in short: as §1
Aspergillus fumigatus = assay: In vitro antifungal activity against Aspergillus fumigatus; in short: as §1
[3] = Trichophyton benhamiae, read-out: MIC
[4] = Candida albicans, read-out: MIC
[5] = Aspergillus fumigatus, read-out: MIC

Structure (SMILES)	MIC (Trichophyton benhamiae; [3]) [µg/mL]	minimal effective concentration (Candida albicans [1]) [µg/mL]	MIC (Candida albicans [2]; [4]) [µg/mL]	MIC (Aspergillus fumigatus; [5]) [µg/mL]	MIC (Trichophyton benhamiae) [µg/mL]	MEC (Candida albicans [1]) [µg/mL]	MIC (Candida albicans [2]) [µg/mL]	MIC (Aspergillus fumigatus) [µg/mL]
Fc1ccc([C@H]2OC(=S)O[C@]2(Cn2cncn2)c2ccc(Cl)cc2Cl)cc1	3.1 (≈ 7.31 µM)	10	100 (≈ 236 µM)	> 100	–	–	–	–
Clc1ccc([C@H]2OCO[C@]2(Cn2cncn2)c2ccccc2)c(Cl)c1	0.2 (≈ 0.532 µM)	0.63	> 100	12.5 (≈ 33.2 µM)	–	–	–	–
OC(c1ccccc1Cl)C(O)(Cn1cncn1)c1ccccc1 (stereo unspecified)	0.8 (≈ 2.43 µM)	> 20	> 100	> 100	–	–	–	–
CCC[C@H]1OC(=O)O[C@]1(Cn1cncn1)c1ccc(Cl)cc1	1.6 (≈ 4.97 µM)	0.31	> 100	> 100	–	–	–	–
OC(c1ccccc1)C(O)(Cn1cncn1)c1ccccc1 (stereo unspecified)	25 (≈ 84.6 µM)	> 20	> 100	> 100	–	–	–	–
O=C(c1ccccn1)C(O)(Cn1cncn1)c1ccccn1 (stereo unspecified)	> 100	> 20	> 100	> 100	–	–	–	–
O=C(c1ccc(F)cc1)C(O)(Cn1ccnc1)c1ccc(Cl)cc1Cl (stereo unspecified)	0.1 (≈ 0.264 µM)	1.25	> 100	> 100	–	–	–	–
O=C1O[C@H](c2ccc(Cl)cc2)[C@](Cn2cncn2)(c2ccc(Cl)cc2Cl)O1	–	–	–	–	0.1 (≈ 0.235 µM)	0.08	–	–
O=C1O[C@H](c2ccc(Cl)cc2Cl)[C@@](Cn2cncn2)(c2ccccc2)O1	0.4 (≈ 1.03 µM)	1.25	> 100	> 100	–	–	–	–
OC(Cc1ccc(Cl)cc1)(c1ccc(F)cc1)C(O)(Cn1cncn1)c1ccc(Cl)cc1 (stereo unspecified)	> 100	20	> 100	> 100	–	–	–	–
O=C1O[C@H](c2ccc(Cl)cc2)[C@@](Cn2cncn2)(c2ccc(Cl)cc2)O1	0.8 (≈ 2.05 µM)	1.25	50 (≈ 128 µM)	> 100	–	–	–	–
CCCCCC(O)(Cn1cncn1)C(=O)c1ccc(Cl)cc1 (stereo unspecified)	0.2 (≈ 0.621 µM)	0.63	100 (≈ 311 µM)	> 100	–	–	–	–
OC(c1ccc(F)cc1)C(O)(Cn1cncn1)c1ccc(F)cc1 (stereo unspecified)	1.6 (≈ 4.83 µM)	10	> 100	> 100	–	–	–	–
OC(c1ccc(Cl)cc1Cl)C(O)(Cn1cncn1)c1ccc(Cl)cc1 (stereo unspecified)	0.1 (≈ 0.251 µM)	0.31	100 (≈ 251 µM)	> 100	–	–	–	–
CCCCC(O)(c1ccccc1)C(O)(Cn1cncn1)c1ccc(Cl)cc1Cl (stereo unspecified)	0.2 (≈ 0.476 µM)	2.5	> 100	> 100	–	–	–	–
O=C(c1ccc(F)cc1)C(O)(Cn1cncn1)c1ccc(F)cc1 (stereo unspecified)	0.79 (≈ 2.4 µM)	10	100 (≈ 304 µM)	> 100	–	–	–	–
CC(C)CC(O)(Cn1cncn1)C(=O)c1ccc(Cl)cc1 (stereo unspecified)	0.8 (≈ 2.6 µM)	0.31	> 100	> 100	–	–	–	–
CC(C)[C@H]1OCO[C@@]1(Cn1cncn1)c1ccc(Cl)cc1	0.4 (≈ 1.3 µM)	0.04	> 100	100 (≈ 325 µM)	–	–	–	–
Fc1ccc([C@H]2OCO[C@]2(Cn2cncn2)c2ccc(Cl)cc2Cl)cc1	0.1 (≈ 0.254 µM)	0.31	> 100	> 100	–	–	–	–
CC(C)(O)C(O)(Cn1cncn1)c1ccccc1 (stereo unspecified)	6.3 (≈ 25.5 µM)	> 20	> 100	> 100	–	–	–	–
O=C(c1cccc(Cl)c1)C(O)(Cn1cncn1)c1cccc(Cl)c1 (stereo unspecified)	3.13 (≈ 8.64 µM)	> 20	> 100	> 100	–	–	–	–
O=C1O[C@H](c2cccc(Cl)c2)[C@@](Cn2cncn2)(c2cccc(Cl)c2)O1	6.3 (≈ 16.1 µM)	> 20	100 (≈ 256 µM)	> 100	–	–	–	–
Fc1ccc([C@H]2OCO[C@]2(Cn2cncn2)c2ccc(Cl)cc2)cc1	0.2 (≈ 0.556 µM)	0.63	> 100	> 100	–	–	–	–
O=C1O[C@H](c2ccc(F)cc2)[C@@](Cn2cncn2)(c2ccc(F)cc2)O1	3.1 (≈ 8.68 µM)	2.5	> 100	> 100	–	–	–	–
CC(C)[C@H]1OC(=O)O[C@]1(Cn1cncn1)c1ccc(Cl)cc1	1.6 (≈ 4.97 µM)	0.31	> 100	> 100	–	–	–	–
CC(O)(c1ccc(Cl)cc1Cl)C(O)(Cn1cncn1)c1ccc(Cl)cc1 (stereo unspecified)	0.1 (≈ 0.242 µM)	1.25	100 (≈ 242 µM)	50 (≈ 121 µM)	–	–	–	–
COc1ccc(C(=O)C(O)(Cn2cncn2)c2ccc(OC)cc2)cc1 (stereo unspecified)	12.5 (≈ 35.4 µM)	> 20	> 100	> 100	–	–	–	–
CCCC(O)(Cn1cncn1)C(=O)c1ccc(Cl)cc1 (stereo unspecified)	0.8 (≈ 2.72 µM)	0.31	> 100	50 (≈ 170 µM)	–	–	–	–

Structure (SMILES)	MIC (Trichophyton benhamiae; [3]) [µg/mL]	minimal effective concentration (Candida albicans [1]) [µg/mL]	MIC (Candida albicans [2]; [4]) [µg/mL]	MIC (Aspergillus fumigatus; [5]) [µg/mL]	MIC (Trichophyton benhamiae) [µg/mL]	MEC (Candida albicans [1]) [µg/mL]	MIC (Candida albicans [2]) [µg/mL]	MIC (Aspergillus fumigatus) [µg/mL]
CC(O)(c1ccc(F)cc1)C(O)(Cn1ccnc1)c1ccccc1Cl (stereo unspecified)	0.1 (≈ 0.277 µM)	1.25	> 100	100 (≈ 277 µM)	–	–	–	–
COc1ccccc1C(=O)C(O)(Cn1cncn1)c1ccccc1OC (stereo unspecified)	12.5 (≈ 35.4 µM)	> 20	> 100	> 100	–	–	–	–
CCC(O)(Cn1cncn1)C(=O)c1ccc(Cl)cc1Cl (stereo unspecified)	1.6 (≈ 5.09 µM)	20	> 100	> 100	–	–	–	–
OC(Cn1cncn1)(c1ccc(Cl)cc1Cl)C(O)(c1ccc(F)cc1)c1cccs1 (stereo unspecified)	0.8 (≈ 1.72 µM)	5	> 100	> 100	–	–	–	–
CCCC[C@H]1OC(=O)O[C@]1(Cn1cncn1)c1ccc(Cl)cc1Cl	0.2 (≈ 0.54 µM)	0.63	> 100	> 100	–	–	–	–
O=C(c1ccc(F)cc1)C(O)(Cn1cnnc1)c1ccccc1Cl (stereo unspecified)	> 100	> 20	> 100	> 100	–	–	–	–
CC(C)[C@H]1OC(=O)O[C@@]1(Cn1cncn1)c1ccc(Cl)cc1	6.3 (≈ 19.6 µM)	0.63	> 100	> 100	–	–	–	–
O=C(c1ccc(F)cc1)C(O)(Cn1cnnc1)c1ccc(Cl)cc1Cl (stereo unspecified)	> 100	> 20	> 100	> 100	–	–	–	–
CC(C)[C@H]1OS(=O)O[C@]1(Cn1cncn1)c1ccc(Cl)cc1 (stereo partly specified)	0.4 (≈ 1.17 µM)	0.16	> 100	> 100	–	–	–	–
O=C(c1ccc(Cl)cc1)C(O)(Cn1cncn1)c1ccc(Cl)cc1 (stereo unspecified)	0.39 (≈ 1.08 µM)	20	50 (≈ 138 µM)	> 100	–	–	–	–
Cc1ccc(C(=O)C(O)(Cn2cncn2)c2ccc(C)cc2)cc1 (stereo unspecified)	1.56 (≈ 4.85 µM)	20	> 100	> 100	–	–	–	–
O=C(c1ccccc1Cl)C(O)(Cn1cncn1)c1ccccc1 (stereo unspecified)	1.6 (≈ 4.88 µM)	> 20	> 100	> 100	–	–	–	–
CCCCC(O)(Cn1cncn1)C(=O)c1ccccc1Cl (stereo unspecified)	0.4 (≈ 1.3 µM)	0.63	> 100	50 (≈ 162 µM)	–	–	–	–
O=C(c1ccccc1)C(O)(Cn1cncn1)c1ccccc1Cl (stereo unspecified)	1.6 (≈ 4.88 µM)	2.5	> 100	> 100	–	–	–	–
CC(O)(c1ccc(Cl)cc1)C(O)(Cn1cncn1)c1ccc(F)cc1 (stereo unspecified)	0.4 (≈ 1.11 µM)	2.5	> 100	> 100	–	–	–	–
CC(C)C(=O)C(O)(Cn1cncn1)c1ccc(Cl)cc1 (stereo in doubt; 13)	–	–	–	–	–	0.08	>100	12.5 (≈ 42.6 µM)
OC(c1ccc(Cl)cc1)C(O)(Cn1cncn1)c1ccc(Cl)cc1 (stereo in doubt; 88)	–	–	–	–	0.39 (≈ 1.07 µM)	1.25	50 (≈ 137 µM)	–
CC(C)C(O)C(O)(Cn1cncn1)c1ccc(Cl)cc1 (stereo in doubt; 101)	–	–	–	–	6.3 (≈ 21.3 µM)	0.63	–	–
OC(c1ccc(F)cc1)C(O)(Cn1cncn1)c1ccc(Cl)cc1 (stereo in doubt; 104)	–	–	–	–	6.3 (≈ 18.1 µM)	2.5	50 (≈ 144 µM)	–
CCCC(O)C(O)(Cn1cncn1)c1ccc(Cl)cc1 (stereo in doubt; 106)	–	–	–	–	1.6 (≈ 5.41 µM)	0.16	–	–
O=C1O[C@H](c2ccc(Cl)cc2)[C@@](Cn2cncn2)(c2ccc(Cl)cc2Cl)O1 (stereo in doubt; 129)	–	–	–	–	0.2 (≈ 0.471 µM)	0.04	–	–
OC(Cn1cncn1)(c1ccc(F)cc1)C(O)(c1ccccc1)c1ccc(F)cc1 (stereo in doubt; 164)	–	–	–	–	>100	–	–	–
CC(C)C(C)(O)C(O)(Cn1cncn1)c1ccc(Cl)cc1Cl (stereo in doubt; 168)	–	–	–	–	0.1 (≈ 0.29 µM)	0.04	–	25 (≈ 72.6 µM)
CCC(O)(c1ccc(F)cc1)C(O)(Cn1cncn1)c1ccc(Cl)cc1 (stereo in doubt; 170)	–	–	–	–	0.1 (≈ 0.266 µM)	0.04	–	25 (≈ 66.5 µM)
CC(O)(c1ccc(F)cc1)C(O)(Cn1cncn1)c1ccccc1Cl (stereo in doubt; 181)	–	–	–	–	0.1 (≈ 0.276 µM)	1.25	–	6.3 (≈ 17.4 µM)
CCCCC(O)(c1ccc(F)cc1)C(O)(Cn1cncn1)c1ccccc1Cl (stereo in doubt; 188)	–	–	–	–	0.2 (≈ 0.495 µM)	2.5	–	>100
CCCCC(O)(Cn1cncn1)C(C)(O)c1ccc(Cl)cc1 (stereo in doubt; 190)	–	–	–	–	0.8 (≈ 2.47 µM)	2.5	–	50 (≈ 154 µM)

Reference: ChEMBL document CHEMBL1123760, “Synthesis and oral antifungal activity of novel azolylpropanolones and related compounds” (1987)
